Data set [1] can be described thus: in vitro. Conditions: human, liver microsomes.
The nature of data set [2]: Half life in rat. It counts as ADME, organism-based. As to conditions: in vivo.
Data set [3] can be described thus: Partition coefficient of the compound at pH 7.4. It is filed as physicochemical. As to conditions: octanol/water. In short, it runs like this:
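cLogD at pH 7.4 calculated with ACD pchbat version 9.3.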

A short description of data set [4]: Oral bioavailability in rat. It counts as ADME, organism-based. As to conditions: in vivo.
Data set [5] can be described thus: Volume of distribution at steady state in rat. As to conditions: in vivo, read-out: Vdss. It counts as ADME, organism-based.
Data set [6] can be described thus: Plasma clearance in rat. It is filed as ADME, organism-based.

Broadly, the microsomal CLint is the capacity of the preparation to metabolise the compound, expressed as a volume cleared per time. Read a low microsomal CLint as slow turnover. One may read the half-life as the time needed for the level to fall by half in the phase considered. The logD is the decadic logarithm of the distribution of all forms, ionised or not, between an organic phase and buffer at a given pH. The low end stands for a more hydrophilic compound, the high end for a more lipophilic compound. What is called bioavailability is dose-corrected exposure relative to a reference, in per cent. Low readings indicate poor availability, high ones good availability. Broadly, the clearance is the volume of plasma or blood freed of the substance per unit of time. A low value points to a low capacity for elimination.

In turn, `N#Cc1cccc(-c2ccc3nnc(Cc4ccc5ncccc5c4)n3n2)c1` registered a microsomal CLint at 0.5 h, 1 µM in data set [1] of 22.7 µL/min/mg.
In turn, `C[C@@H](c1c[nH]c2ncccc12)c1nnc2ccc(-c3ccc(C#N)cc3)nn12` showed a microsomal CLint at 0.5 h, 1 µM in data set [1] of 28 µL/min/mg.
In turn, `CC(C)Nc1ccc2nnc([C@@H](C)c3c[nH]c4ncccc34)n2n1` showed a microsomal CLint at 0.5 h, 1 µM in data set [1] of 25 µL/min/mg.
Take `CCNc1ccc2nnc([C@@H](C)c3c[nH]c4ncccc34)n2n1`: the microsomal CLint at 0.5 h, 1 µM in data set [1] was 18 µL/min/mg.
In data set [2], `C[C@@H](c1ccc2ncccc2c1)c1nnc2ccc(-c3cnn(C)c3)nn12` had a half-life of 1.9 h. The logD in data set [3] stood at 2.05. In data set [4], this compound showed a bioavailability of 58%. For the same compound, in data set [1], the microsomal CLint at 0.5 h, 1 µM is less than 7.6 µL/min/mg. The Vd in data set [5] worked out at 3.5 L/kg. This compound also registered a clearance in data set [6] of 21 mL/min/kg.
The compound `Nc1ccc2nnc(Cc3ccc4ncccc4c3)n2n1` had a microsomal CLint at 0.5 h, 1 µM in data set [1] of less than 7.6 µL/min/mg.
The same measure, in the same setting: under `CN(C)c1ccc2nnc(Cc3ccc4ncccc4c3)n2n1` stands 35 µL/min/mg.
`C[C@@H](c1ccc2ncccc2c1)c1nnc2ccc(-c3ccc(F)c(F)c3)nn12` gave a half-life in data set [2] of 3.6 h. Further, in data set [3], the logD is 3.07. In data set [4], this compound registered a bioavailability of 52%. The microsomal CLint at 0.5 h, 1 µM in data set [1] was determined as 13.4 µL/min/mg. The Vd in data set [5] amounted to 3.6 L/kg. The compound further came in with a clearance in data set [6] of 31 mL/min/kg.
Consider `COc1ccc(-c2ccc3nnc([C@@H](C)c4ccc5ncccc5c4)n3n2)cc1F`, for which the microsomal CLint at 0.5 h, 1 µM in data set [1] was 281 µL/min/mg.
Regarding `COc1ccc(-c2ccc3nnc([C@@H](C)c4ccc5ncccc5c4)n3n2)cc1C`, in data set [1], the microsomal CLint at 0.5 h, 1 µM was determined as 304 µL/min/mg.
In turn, `Cc1cccc(-c2ccc3nnc([C@@H](C)c4ccc5ncccc5c4)n3n2)c1` gave a microsomal CLint at 0.5 h, 1 µM in data set [1] of 81.8 µL/min/mg. Compared with the last compound, the microsomal CLint at 0.5 h, 1 µM is about 3.7-fold lower.
Compound `C[C@@H](c1ccc2ncccc2c1)c1nnc2ccc(-c3cccc(C#N)c3)nn12` had a half-life in data set [2] of 4.8 h. In data set [3], this compound registered a logD of 2.8. The compound further displayed a bioavailability in data set [4] of 13%. Moreover, the microsomal CLint at 0.5 h, 1 µM in data set [1] is 17.9 µL/min/mg. Further, in data set [5], the Vd is 4.9 L/kg. Besides, the clearance in data set [6] came to 22 mL/min/kg.
In data set [1], `C[C@@H](c1ccc2ncccc2c1)c1nnc2ccc(-c3ccc(C#N)cc3)nn12` showed a microsomal CLint at 0.5 h, 1 µM of 12.1 µL/min/mg.
In turn, `C[C@@H](c1ccc2ncccc2c1)c1nnc2ccc(-c3ccccc3C#N)nn12` came in with a microsomal CLint at 0.5 h, 1 µM in data set [1] of 23.1 µL/min/mg.
In data set [1], `C[C@@H](c1ccc2ncccc2c1)c1nnc2ccc(-c3ccc4c(c3)OCCO4)nn12` had a microsomal CLint at 0.5 h, 1 µM of 304 µL/min/mg.
`CNC(=O)c1ccc(-c2ccc3nnc([C@@H](C)c4ccc5ncccc5c4)n3n2)cc1` showed a microsomal CLint at 0.5 h, 1 µM in data set [1] of 12.2 µL/min/mg.
Same read-out and setting: as for `CCS(=O)(=O)c1ccc(-c2ccc3nnc([C@@H](C)c4ccc5ncccc5c4)n3n2)cc1`, the figure is 10.4 µL/min/mg.
In the case of `C[C@@H](c1ccc2ncccc2c1)c1nnc2ccc(-c3ccc(S(C)(=O)=O)cc3)nn12`, the microsomal CLint at 0.5 h, 1 µM in data set [1] is less than 7.6 µL/min/mg.
`C[C@@H](c1ccc2ncccc2c1)c1nnc2ccc(-c3ccc(N(C)C)nc3)nn12`: the microsomal CLint at 0.5 h, 1 µM in data set [1] was 232 µL/min/mg.
In turn, `C[C@@H](c1ccc2ncccc2c1)n1nnc2ncc(-c3cnn(C)c3)nc21` came in with a microsomal CLint at 0.5 h, 1 µM in data set [1] of less than 7.6 µL/min/mg.
As to `C[C@@H](c1ccc2ncccc2c1)n1nnc2ncc(-c3cnn(CCO)c3)nc21`, in data set [1], the microsomal CLint at 0.5 h, 1 µM was less than 7.6 µL/min/mg.
For the compound `CC(C)Nc1ccc2nnc([C@@H](C)c3ccc4ncccc4c3)n2n1`, in data set [1], the intrinsic clearance (microsomal CLint) at 0.5 h, 1 µM amounted to 20.2 µL/min/mg.
For the compound `Cn1cc(-c2ccc3nnc(Cc4c[nH]c5ncccc45)n3n2)cn1`, the microsomal CLint at 0.5 h, 1 µM in data set [1] was less than 7.6 µL/min/mg.
In turn, `C[C@@H](c1c[nH]c2ncccc12)c1nnc2ccc(-c3cnn(C)c3)nn12` registered a microsomal CLint at 0.5 h, 1 µM in data set [1] of less than 7.6 µL/min/mg.
With `Fc1ccc(-c2ccc3nnc(Cc4ccc5ncccc5c4)n3n2)cc1F`, the microsomal CLint at 0.5 h, 1 µM in data set [1] was found to be 13.4 µL/min/mg.

These data come from ChEMBL document CHEMBL2429765 (J Med Chem, 2013).
